PMC11208914 (Biochemistry and Biophysics Reports, 2024)
Entries after “also recorded” stand apart in the source; their conditions may differ. Where two headings read alike, the source gives them in different places.

What was measured:
HeLa cells = experiment: CellTiter-Glo cell viability test, HeLa cells; type: cell-based
How it was run: (§1)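 HMC3 or HeLa cells were grown in DMEM with L-glutamine, 10 % FCS and 1 % penicillin/streptomycin, then seeded at 10^4 cells/well. Peptide in ½ dilutions (100 to 1.5 μg/ml) was added for 2 h at 37 °C and 5 % CO2. Medium was then replaced with DMEM/10 % FCS for 24 h, with untreated cells as control. ATP was read by CellTiter-Glo luminescence, in triplicate.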

ZIKV PF13 = type: cell-based, Zika virus; conditions: FACS; for reduction in infection: virus treated before infection of HMC3 cells
How it was run: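 HMC3 cells were seeded at 4.10^4 cells/well the day before. ZIKV PF13 (MOI 1.5) was preincubated with ½ dilutions of peptide (50 to 3 μg/ml) for 1 h at 37 °C, then added to cells for 1.5 h at 37 °C before medium replacement; duplicates. Trypsinized cells were fixed and permeabilized (30 min, 4 °C), stained with 4G2 anti-envelope antibody (1/500) and Alexa488 secondary (1/1000), then analysed by flow cytometry.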

HMC3 cells = experiment: CellTiter-Glo cell viability test, HMC3 cells; type: cell-based; conditions: Fig. 2; for cytotoxic effect on HMC3 cells at 100 μg/ml: about 100 μg/ml
How it was run: as §1

Row | Sequence | viability of HeLa cells at 100 μg/ml (HeLa cells) | concentration at which the peptide exhibits cytotoxicity to HeLa cells (HeLa cells; Fig. 3) | reduction in infection (ZIKV PF13; 6.25 μg/ml) | concentration at which the peptide remained non-toxic to HMC3 cells (HMC3 cells) | cytotoxic effect on HMC3 cells at 100 μg/ml (HMC3 cells) | reduction in infection (ZIKV PF13; 3 μg/ml) | cytotoxicity to HeLa cells (HeLa cells; even at high concentrations, Fig. 3) | effect on ZIKV PF13 infection (ZIKV PF13; non-cytotoxic concentrations 50 to 3 μg/ml, HMC3 cells)
1 | ALWKTLLKKVLKAAAKAALKAVLVGAKA [K4K20K27S4] | 18% | 50 µg/mL | Approximately 90% | about 12.5 μg/ml | exhibited cytotoxicity | – | – | –
2 | ALWKTLLKKVLKAAAKAALKAVLVGANA [K4K20S4] | approximately 1% | around 25 μg/ml | – | about 12.5 μg/ml | exhibited cytotoxicity | Approximately 90% | – | –
3 | GLKKKIKEVGKEAAKAAAKAAGKAALGAVSEAV [K3K4B2] | – | – | – | – | no cytotoxic effects | – | non-cytotoxic; also recorded: did not exhibit any toxic effects | increased the infection
